Measured values from ChEMBL document CHEMBL1144581, “alpha-Amino acid derivatives as proton pump inhibitors and potent anti-ulcer agents” (2007).
Blank lines part the entries; values can stand above or below the compound they belong to. Activity calls are given as the source filed them. No cut-off for these calls is given here.

Legend:
[1] = species: Rattus norvegicus; experiment: Inhibition of gastric H+/K(+)-ATPase activity in Sprague-Dawley rat microsomal vesicles at 300 uM in presence of 1.0 mM of ATP; format: microsomes; settings: Stomach, Microsome
Outline: (§1)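 Rat gastric microsomes were prepared by density gradient and differential centrifugation. The medium held 40 mM Tris-HCl pH 7.4, 2 mM MgCl2, 10 mM KCl (water for blank) and […] vesicular protein. Compound was preincubated 30 min at 37 °C. Tris-ATP at 0.3, 1.0 or 3 mM was then added for 20 min and stopped with chilled 10% TCA. Released Pi was read at 530 nm; % inhibition vs control.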

[2] = species: Rattus norvegicus; experiment: Antisecretory activity in rat pylorus ligation-induced ulcer model determined by ratio of total acidity inhibition in drug treated to untreated control; format: functional
Outline: (§2)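 Sprague Dawley rats (130-150 g) fasted 24 h with water ad libitum; pylorus ligated through a midline incision under ether anesthesia. Dosing oral, 1 h before ligation. Gastric juice free and total acidity titrated against 0.01 N NaOH, with Topfer's reagent and phenolphthalein as indicators. Values expressed as ratio of percent inhibition, treated vs control group.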

[3] = species: Rattus norvegicus; experiment: Inhibition of gastric H+/K(+)-ATPase activity in Sprague-Dawley rat microsomal vesicles at 1000 uM in presence of 1.0 mM of ATP; format: microsomes; settings: Stomach, Microsome; outline: as §1
[4] = species: Rattus norvegicus; experiment: Inhibition of gastric H+/K(+)-ATPase activity in Sprague-Dawley rat microsomal vesicles at 100 uM in presence of 0.3 mM of ATP; format: microsomes; settings: Stomach, Microsome; outline: as §1
[5] = species: Rattus norvegicus; experiment: Inhibition of gastric H+/K(+)-ATPase activity in Sprague-Dawley rat microsomal vesicles at 3 uM in presence of 3.0 mM of ATP; format: microsomes; settings: Stomach, Microsome; outline: as §1
[6] = species: Rattus norvegicus; experiment: Inhibition of gastric H+/K(+)-ATPase activity in Sprague-Dawley rat microsomal vesicles at 10 umol; format: microsomes; settings: Stomach, Microsome; outline: as §1
[7] = species: Rattus norvegicus; experiment: Inhibition of p-NPPase in Sprague-Dawley rat microsomal vesicles at 30 uM in presence of 1.0 mM of p-NPP; format: microsomes; settings: Microsome
Outline: (§3)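 Rat gastric microsomes were assayed in 10 mM PIPES/Tris pH 7.0 with 5 mM KCl. Compound was preincubated 30 min at 37 °C. p-NPP at 1.0, 3.0 or 5.0 mM was added and incubated 20 min at 37 °C, then stopped with 0.5 N NaOH. p-Nitrophenol release was read at 410 nm; % inhibition vs control.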

[8] = species: Rattus norvegicus; experiment: Inhibition of gastric H+/K(+)-ATPase activity in Sprague-Dawley rat microsomal vesicles at 300 uM in presence of 0.3 mM of ATP; format: microsomes; settings: Stomach, Microsome; outline: as §1
[9] = species: Rattus norvegicus; experiment: Inhibition of p-NPPase in Sprague-Dawley rat microsomal vesicles at 100 uM in presence of 1.0 mM of p-NPP; format: microsomes; settings: Microsome; outline: as §3
[10] = species: Rattus norvegicus; experiment: Inhibition of gastric H+/K(+)-ATPase activity in Sprague-Dawley rat microsomal vesicles at 30 uM in presence of 1.0 mM of ATP; format: microsomes; settings: Stomach, Microsome; outline: as §1
[11] = species: Rattus norvegicus; experiment: Antisecretory activity in rat pylorus ligation-induced ulcer model determined by ratio of free acidity inhibition in drug treated to untreated control; format: functional; outline: as §2
[12] = species: Rattus norvegicus; experiment: Inhibition of p-NPPase in Sprague-Dawley rat microsomal vesicles at 30 uM in presence of 5.0 mM of p-NPP; format: microsomes; settings: Microsome; outline: as §3
[13] = species: Rattus norvegicus; experiment: Inhibition of p-NPPase in Sprague-Dawley rat microsomal vesicles at 300 uM in presence of 3.0 mM of p-NPP; format: microsomes; settings: Microsome; outline: as §3
[14] = species: Rattus norvegicus; experiment: Inhibition of p-NPPase in Sprague-Dawley rat microsomal vesicles at 300 uM in presence of 1.0 mM of p-NPP; format: microsomes; settings: Microsome; outline: as §3
[15] = species: Rattus norvegicus; experiment: Inhibition of p-NPPase in Sprague-Dawley rat microsomal vesicles at 1000 uM in presence of 1.0 mM of p-NPP; format: microsomes; settings: Microsome; outline: as §3
[16] = species: Rattus norvegicus; experiment: Inhibition of p-NPPase in Sprague-Dawley rat microsomal vesicles at 10 uM in presence of 5.0 mM of p-NPP; format: microsomes; settings: Microsome; outline: as §3
[17] = species: Rattus norvegicus; experiment: Inhibition of p-NPPase in Sprague-Dawley rat microsomal vesicles at 3 uM in presence of 1.0 mM of p-NPP; format: microsomes; settings: Microsome; outline: as §3
[18] = species: Rattus norvegicus; experiment: Inhibition of gastric H+/K(+)-ATPase activity in Sprague-Dawley rat microsomal vesicles at 1000 uM in presence of 0.3 mM of ATP; format: microsomes; settings: Stomach, Microsome; outline: as §1
[19] = species: Rattus norvegicus; experiment: Inhibition of gastric H+/K(+)-ATPase activity in Sprague-Dawley rat microsomal vesicles at 10 uM in presence of 0.3 mM of ATP; format: microsomes; settings: Stomach, Microsome; outline: as §1
[20] = species: Rattus norvegicus; experiment: Inhibition of p-NPPase in Sprague-Dawley rat microsomal vesicles at 1000 uM in presence of 3.0 mM of p-NPP; format: microsomes; settings: Microsome; outline: as §3
[21] = tested on: Rattus norvegicus; experiment: Antisecretory activity in rat pylorus ligation-induced ulcer model assessed as inhibition of free acidity of gastric juice at 20 mg/kg; format: functional, organism-based; parameters: dose 20 mg/kg; outline: as §2
[22] = species: Rattus norvegicus; experiment: Inhibition of gastric H+/K(+)-ATPase activity in Sprague-Dawley rat microsomal vesicles at 300 uM in presence of 3.0 mM of ATP; format: microsomes; settings: Stomach, Microsome; outline: as §1
[23] = species: Rattus norvegicus; experiment: Inhibition of gastric H+/K(+)-ATPase activity in Sprague-Dawley rat microsomal vesicles at 10 uM in presence of 3.0 mM of ATP; format: microsomes; settings: Stomach, Microsome; outline: as §1
[24] = species: Rattus norvegicus; experiment: Inhibition of gastric H+/K(+)-ATPase activity in Sprague-Dawley rat microsomal vesicles at 10 uM in presence of 1.0 mM of ATP; format: microsomes; settings: Stomach, Microsome; outline: as §1
[25] = species: Rattus norvegicus; experiment: Inhibition of gastric H+/K(+)-ATPase activity in Sprague-Dawley rat microsomal vesicles at 30 uM in presence of 3.0 mM of ATP; format: microsomes; settings: Stomach, Microsome; outline: as §1
[26] = species: Rattus norvegicus; experiment: Inhibition of p-NPPase in Sprague-Dawley rat microsomal vesicles at 3 uM in presence of 3.0 mM of p-NPP; format: microsomes; settings: Microsome; outline: as §3
[27] = species: Rattus norvegicus; experiment: Inhibition of p-NPPase in Sprague-Dawley rat microsomal vesicles at 10 uM in presence of 3.0 mM of p-NPP; format: microsomes; settings: Microsome; outline: as §3
[28] = species: Rattus norvegicus; experiment: Inhibition of p-NPPase in Sprague-Dawley rat microsomal vesicles at 100 uM in presence of 3.0 mM of p-NPP; format: microsomes; settings: Microsome; outline: as §3
[29] = species: Rattus norvegicus; experiment: Inhibition of gastric H+/K(+)-ATPase activity in Sprague-Dawley rat microsomal vesicles at 3 uM in presence of 1.0 mM of ATP; format: microsomes; settings: Stomach, Microsome; outline: as §1
[30] = species: Rattus norvegicus; experiment: Inhibition of gastric H+/K(+)-ATPase activity in Sprague-Dawley rat microsomal vesicles at 100 uM in presence of 1.0 mM of ATP; format: microsomes; settings: Stomach, Microsome; outline: as §1
[31] = tested on: Rattus norvegicus; experiment: Antisecretory activity in rat pylorus ligation-induced ulcer model assessed as inhibition of total acidity of gastric juice at 20 mg/kg; format: functional, organism-based; parameters: dose 20 mg/kg; outline: as §2
[32] = species: Rattus norvegicus; experiment: Inhibition of gastric H+/K(+)-ATPase activity in Sprague-Dawley rat microsomal vesicles at 1000 uM in presence of 3.0 mM of ATP; format: microsomes; settings: Stomach, Microsome; outline: as §1
[33] = species: Rattus norvegicus; experiment: Inhibition of gastric H+/K(+)-ATPase activity in Sprague-Dawley rat microsomal vesicles at 3 uM in presence of 0.3 mM of ATP; format: microsomes; settings: Stomach, Microsome; outline: as §1
[34] = species: Rattus norvegicus; experiment: Inhibition of gastric H+/K(+)-ATPase activity in Sprague-Dawley rat microsomal vesicles at 30 uM in presence of 0.3 mM of ATP; format: microsomes; settings: Stomach, Microsome; outline: as §1
[35] = species: Rattus norvegicus; experiment: Inhibition of gastric H+/K(+)-ATPase activity in Sprague-Dawley rat microsomal vesicles at 100 uM in presence of 3.0 mM of ATP; format: microsomes; settings: Stomach, Microsome; outline: as §1
[36] = species: Rattus norvegicus; experiment: Inhibition of p-NPPase in Sprague-Dawley rat microsomal vesicles at 100 uM in presence of 5.0 mM of p-NPP; format: microsomes; settings: Microsome; outline: as §3
[37] = species: Rattus norvegicus; experiment: Inhibition of p-NPPase in Sprague-Dawley rat microsomal vesicles at 30 uM in presence of 3.0 mM of p-NPP; format: microsomes; settings: Microsome; outline: as §3
[38] = species: Rattus norvegicus; experiment: Inhibition of p-NPPase in Sprague-Dawley rat microsomal vesicles at 10 uM in presence of 1.0 mM of p-NPP; format: microsomes; settings: Microsome; outline: as §3

- inhibition [1]: 51%
- inhibition [3]: 55%
- inhibition [4]: 32%
- inhibition [5]: 25%
- inhibition [6]: 59%
- inhibition [7]: 33%
- inhibition [8]: 51%
- inhibition [9]: 42%
- inhibition [10]: 12%
- inhibition [12]: 13%
- inhibition [13]: 35%
- inhibition [14]: 56%
- inhibition [15]: 85%
- inhibition [16]: 5%
- inhibition [17]: 13%
- inhibition [18]: 67%
- inhibition [19]: 23%
- inhibition [20]: 38%
- inhibition [22]: 46%
- inhibition [23]: 30%
- inhibition [24]: 28%
- inhibition [25]: 34%
- inhibition [26]: 26%
- inhibition [27]: 16%
- inhibition [28]: 18%
- inhibition [29]: 12%
- inhibition [30]: 16%
- inhibition [32]: 50%
- inhibition [33]: 20%
- inhibition [34]: 27%
- inhibition [35]: 28%
- inhibition [36]: 16%
- inhibition [37]: 8%
- inhibition [38]: 16%
SMILES: O=C1N[C@H](C(=O)O)[C@H](/C=C/c2ccccc2)O1 (relative stereo)
- Activity [2]: 1.07
- Activity [11]: 0.96
- Activity [21]: Active
- Activity [31]: Active

- inhibition [6]: 92%
SMILES: CC(C)(C)OC(=O)[C@@H]1CCC(=O)N1Cc1ccccc1
- Activity [2]: 0.52
- Activity [11]: 0.34

- inhibition [6]: 49%
SMILES: COc1ccccc1CN1C(=O)CC[C@H]1C(=O)O
- Activity [2]: 0.64
- Activity [11]: 0.61

- inhibition [6]: 92%
SMILES: O=C(O)[C@@H]1CCCN1C(=O)Cc1ccccc1
- Activity [2]: 0.38
- Activity [11]: 0.41

- inhibition [6]: 71%
SMILES: O=C(O)[C@@H]1CCC(=O)N1Cc1ccccc1Cc1ccccc1
- Activity [2]: 0.33
- Activity [11]: 0.48

- inhibition [6]: 32%
SMILES: O=C(O)[C@@H]1CCC(=O)N1Cc1ccccc1Cl
- Activity [2]: 0.51
- Activity [11]: 0.66

- inhibition [6]: 92%
SMILES: CC(C)(C)[C@H]1OC(=O)[C@@H]2CCC(=O)N21
- Activity [2]: 0.49
- Activity [11]: 0.61

- inhibition [6]: 44%
SMILES: CC(C)(C)[C@H]1OC(=O)[C@@]2([C@@H](O)c3ccccc3)CCC(=O)N12
- Activity [2]: 0.27
- Activity [11]: 0.17
